The results in this text go back to ChEMBL document CHEMBL4196141, “Improved Antibacterial Activity of the Marine Peptide N6 against Intracellular Salmonella Typhimurium by Conjugating with the Cell-Penetrating Peptide Tat11 via a Cleavable Linker” (J Med Chem, 2018).

SMILES strings stand for the structures. ≈ marks a conversion by molar mass, not a printed value. Calls of active or inactive are those of the source. The calls are words filed in the database; no cut-off is given here. Bounds are passed on as bounds.

For data set [1], the system named is Salmonella typhimurium. The data set can be described thus: Antibacterial activity against Salmonella typhimurium ATCC 14028 incubated for 16 to 18 hrs at pH 7.2 by broth microdilution method. It counts as functional, Salmonella enterica subsp. enterica serovar Typhimurium. Conditions: Salmonella enterica. Put shortly:
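Broth microdilution in MH broth. S. Typhimurium ATCC14028 was grown overnight at 37 °C to semi-log phase, pelleted, and diluted to OD600 0.01; final inoculum was 5 × 10^5 CFU/mL. Plates were incubated 16–18 h at 37 °C. MIC is the lowest peptide concentration with no visible growth. Data are in duplicate from at least two independent experiments.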

The nature of data set [2]: Drug localisation in cytosol of mouse RAW264.7 using FITC-labeled compound at 5 uM incubated for 2 hrs by confocal microscopy. Format: ADME, cell-based. A digest of the protocol:
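RAW264.7 cells were plated for 18 h at 37 °C, then given 5 µM FITC or FITC-labeled peptide for 2 h. Nuclei were stained with Hoechst 33342 and membranes with FM 4-64 (each 5 µg/mL) for 30 min at 37 °C. Cells were PBS-washed and imaged by confocal fluorescence microscopy.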

The nature of data set [3]: Drug internalization in mouse RAW264.7 using FITC-labeled compound at 2 uM incubated for 2 hrs at 4 degC by flow cytometry. It counts as ADME, cell-based. The note with it: raw264.7, 2 h.
Data set [4] can be described thus: Drug internalization in mouse RAW264.7 using FITC-labeled compound at 2 uM pre-incubated for 1 hr with clathrin-mediated endocytosis inhibitor chlorpromazine followed by compound addition and subsequent incubation for 2 hrs by flow cytometry. Format: ADME, cell-based. Conditions: raw264.7, 2 h. Put shortly: (§1)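 RAW264.7 cells were pretreated 1 h at 37 °C with 3 mM amiloride, 20 µM nocodazole, 6 µg/mL chlorpromazine or 5 mM MβCD. FITC-labeled peptide was then added for 2 h at 37 °C. Extracellular fluorescence was quenched with 0.4% Trypan blue and intracellular fluorescence read by flow cytometry against an untreated control.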

Data set [5] can be described thus: Drug internalization in mouse RAW264.7 using FITC-labeled compound at 2 uM pre-incubated for 1 hr with macropinocytosis inhibitor amiloride followed by compound addition and subsequent incubation for 2 hrs by flow cytometry. It counts as ADME, cell-based. The note with it: raw264.7, 2 h. Put shortly: as §1
Data set [6] can be described thus: Drug internalization in mouse RAW264.7 using FITC-labeled compound at 2 uM pre-incubated for 1 hr with lipid rafts disruptor methyl-beta-cyclodextrin followed by compound addition and subsequent incubation for 2 hrs by flow cytometry. The note with it: raw264.7, 2 h. Format: ADME, cell-based. A digest of the protocol: as §1
Data set [7] can be described thus: Drug internalization in mouse RAW264.7 using FITC-labeled compound at 2 uM pre-incubated for 1 hr with tubulin polymerization inhibitor nocodazole followed by compound addition and subsequent incubation for 2 hrs by flow cytometry. It counts as ADME, cell-based. The note with it: raw264.7, 2 h. Put shortly:
as §1

The test system of data set [8] is Salmonella typhimurium. The data set can be described thus: Antibacterial activity against Salmonella typhimurium ATCC 14028 using 1 hr cathepsin B pre-treated compound at pH 5 incubated for 16 to 18 hrs at by broth microdilution method. The note with it: Salmonella enterica. Format: functional, Salmonella enterica subsp. enterica serovar Typhimurium. Put shortly: (§2)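 Cathepsin B (bovine spleen, 10 µg/mL) was added for 1 h at 37 °C, and the reaction was stopped with 9 volumes of MHB. MIC was then run by broth microdilution (5 × 10^5 CFU/mL, 16–18 h, 37 °C) in medium adjusted to pH 5.0.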

Data set [9] has as its system Salmonella typhimurium. As to the kind of experiment: Antibacterial activity against Salmonella typhimurium ATCC 14028 using 1 hr cathepsin B pre-treated compound followed by incubation for 16 to 18 hrs at pH 5 by broth microdilution method. Conditions: Salmonella enterica. Format: functional, Salmonella enterica subsp. enterica serovar Typhimurium. Put shortly: as §2

For data set [10], the system named is Salmonella typhimurium. The data set can be described thus: Antibacterial activity against Salmonella typhimurium ATCC 14028 assessed as time duration for reduction in growth using cathepsin B pre-treated compound at 1 to 2 MIC incubated for 1 to 24 hrs by time kill assay. It counts as functional, Salmonella enterica subsp. enterica serovar Typhimurium. A digest of the protocol:
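Time-kill of cathepsin B-pretreated peptide (1 h, 37 °C, pH 5 buffer). Mid-log S. Typhimurium at 10^5 CFU/mL was exposed to 1× and 2× MIC at 37 °C with shaking at 250 rpm. Samples were taken every 2 h, serially diluted and plate-counted. N6 and ciprofloxacin served as controls.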

Data set [11] can be described thus: Cytotoxicity in mouse RAW264.7 assessed as cell survival at 100 uM incubated for 8 hrs by MTT assay. Format: cell-based. The note with it: RAW264.7 cells, read-out: Survival. Put shortly:
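RAW264.7 cells seeded at 2.5 × 10^4 cells/well, cultured 24 h, then exposed for 8 h to 2-fold dilutions from 100 to 0.625 µM. MTT at 5 mg/mL added for 4 h, formazan dissolved in DMSO, absorbance read at 570 nm. Untreated cells served as control. Samples run in triplicate.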

A short description of data set [12]: Induction of hemolysis in mouse RBC at 100 uM incubated for 1 hrs at 37 degC. Format: cell-based, Erythrocyte. The note with it: red blood cells (erythrocytes), read-out: Activity. Put shortly:
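Fresh mouse erythrocytes were washed three times in 0.9% NaCl, and an 8% suspension was incubated with peptide (2-fold dilutions, 100 to 0.3125 µM) for 1 h at 37 °C. Released hemoglobin was read at 540 nm. 1% Triton X-100 defined 100% lysis; polymyxin served as positive control and NaCl as negative.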

The subject of data set [13] is Salmonella typhimurium. As to the kind of experiment: Bactericidal activity against 2 hrs-gentamicin pre-exposed Salmonella typhimurium ATCC 14028 assessed as reduction colony forming units at 10 uM measured within 9 hrs. Format: functional, organism-based. The note with it: Salmonella enterica subsp. enterica serovar Typhimurium. Put shortly: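 RAW264.7 cells in DMEM/10% FBS were infected with S. Typhimurium ATCC14028 at MOI 10 for 1 h, then given 100 µg/mL gentamicin for 2 h at 37 °C and washed. Cells were treated with 10 µM agent for 1, 3, 6, 9 and 12 h, lysed with 0.1% Triton X-100, and surviving intracellular bacteria were serially diluted and plated for CFU.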

Data set [14] relates to Salmonella typhimurium. The data set can be described thus: Bactericidal activity against 2 hrs-gentamicin pre-exposed Salmonella typhimurium ATCC 14028 assessed as reduction colony forming units at 20 uM incubated for 10 hrs. Format: functional, Salmonella enterica subsp. enterica serovar Typhimurium. A digest of the protocol: (§3)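 Macrophage protection assay. RAW264.7 cells (5 × 10^4/well, 24 h) were infected with S. Typhimurium ATCC14028 at MOI 10 for 1 h in DMEM/10% FBS, exposed to 100 µg/mL gentamicin for 2 h at 37 °C, and PBS-washed. Peptides in DMEM/10% FBS were added for 10 h. Cells were lysed with 0.1% Triton X-100 and CFU plated; log10 CFU reduction versus untreated cells. Three replicates; two independent experiments; one-way ANOVA with Tukey.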

For data set [15], the system named is Salmonella typhimurium. As to the kind of experiment: Bactericidal activity against 2 hrs-gentamicin pre-exposed Salmonella typhimurium ATCC 14028 assessed as reduction colony forming units at 50 uM incubated for 10 hrs. It counts as functional, Salmonella enterica subsp. enterica serovar Typhimurium. Put shortly: as §3
The subject of data set [16] is Salmonella typhimurium. The data set can be described thus: Bactericidal activity against 2 hrs-gentamicin pre-exposed Salmonella typhimurium ATCC 14028 assessed as reduction colony forming units at 20 uM incubated for 10 hrs relative to marine peptide N6. Format: functional, Salmonella enterica subsp. enterica serovar Typhimurium. Details: scale not given: the % may be the effect or the level left. A digest of the protocol:
as §3

Data set [17] concerns Salmonella typhimurium. As to the kind of experiment: Bactericidal activity against 2 hrs-gentamicin pre-exposed Salmonella typhimurium ATCC 14028 assessed as reduction colony forming units at 50 uM incubated for 10 hrs relative to marine peptide N6. It counts as functional, Salmonella enterica subsp. enterica serovar Typhimurium. Also on record: scale not given: the % may be the effect or the level left. A digest of the protocol:
as §3

The subject of data set [18] is Salmonella typhimurium. The data set can be described thus: Antibacterial activity against Salmonella typhimurium ATCC 14028 infected in ICR mouse model of peritonitis assessed as reduction colony forming units in total peritoneal fluids at 1 umol/kg, ip dosed at 2 hrs post infection and measured after 10 hrs post dose. Format: functional, Salmonella enterica subsp. enterica serovar Typhimurium. Put shortly:
(§4)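 Six-week-old female ICR mice (six per group) received ip S. Typhimurium ATCC14028 (5 × 10^5 CFU, 0.5 mL). Peptide was given ip 2 h post-infection and mice were killed 10 h after treatment. Peritoneum was lavaged with 5 mL ice-cold PBS and total CFU counted. For intracellular CFU, pelleted cells were treated with 100 µg/mL gentamicin for 1 h at 37 °C, washed, lysed and plated. PBS served as negative control, ciprofloxacin as positive.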

The test system of data set [19] is Salmonella typhimurium. The data set can be described thus: Antibacterial activity against Salmonella typhimurium ATCC 14028 infected in ICR mouse model of peritonitis assessed as reduction colony forming units in intracellular fluids at 1 umol/kg, ip dosed at 2 hrs post infection and measured after 10 hrs post dose. It counts as functional, Salmonella enterica subsp. enterica serovar Typhimurium. Put shortly: as §4

Data set [20] deals with Salmonella typhimurium. The data set can be described thus: Antibacterial activity against Salmonella typhimurium ATCC 14028 infected in ICR mouse model of peritonitis assessed as reduction colony forming units in kidney at 1 to 2 umol/kg, ip dosed at 2 hrs post infection and measured after 10 hrs post dose relative to marine peptide N6. Format: functional, Salmonella enterica subsp. enterica serovar Typhimurium. Details: scale not given: the % may be the effect or the level left. A digest of the protocol:
(§5)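 Female ICR mice, six weeks old (six per group), were infected ip with S. Typhimurium ATCC14028 (5 × 10^5 CFU, 0.5 mL). Peptide was given ip at 1, 1.5 or 2 µmol/kg 2 h post-infection. Mice were killed 10 h after treatment, and kidneys and spleens were homogenized in sterile PBS for CFU counts of translocated bacteria. PBS-treated mice served as negative control, ciprofloxacin-treated mice as positive.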

The subject of data set [21] is Salmonella typhimurium. As to the kind of experiment: Antibacterial activity against Salmonella typhimurium ATCC 14028 infected in ICR mouse model of peritonitis assessed as reduction colony forming units in spleen at 1 to 2 umol/kg, ip dosed at 2 hrs post infection and measured after 10 hrs post dose relative to marine peptide N6. It counts as functional, Salmonella enterica subsp. enterica serovar Typhimurium. Details: scale not given: the % may be the effect or the level left. A digest of the protocol:
as §5

In data set [22] the test system is Salmonella typhimurium. The data set can be described thus: Antibacterial activity against Salmonella typhimurium ATCC 14028 infected in ICR mouse model of peritonitis assessed as mouse survival at 1 umol/kg, ip dosed at 0.5 and 8 hrs post infection and measured daily for 7 days.
Data set [23] deals with Salmonella typhimurium. The data set can be described thus: Antibacterial activity against Salmonella typhimurium ATCC 14028 infected in ICR mouse model of peritonitis assessed as mouse survival at 1.5 umol/kg, ip dosed at 0.5 and 8 hrs post infection and measured daily for 7 days.

As to `N=C(N)NCCC[C@H](NC(=O)[C@H](CCCNC(=N)N)NC(=O)[C@H](CCCNC(=N)N)NC(=O)[C@H](CCC(N)=O)NC(=O)[C@H](CCCNC(=N)N)NC(=O)[C@H](CCCNC(=N)N)NC(=O)[C@H](CCCCN)NC(=O)[C@H](CCCCN)NC(=O)[C@H](CCCNC(=N)N)NC(=O)CNC(=O)[C@@H](N)Cc1ccc(O)cc1)C(=O)O`, the minimum inhibitory concentration (MIC) with Salmonella typhimurium [1] was over 82.1 µM. Also, the Drug uptake entry in data set [2] is on record as “Active”; in data set [3] it was “Not Active”; in data set [4] it was “Not Active”; in data set [5] it was “Not Active”; in data set [6], “Not Active”; in data set [7] it was “Active”.
With `CC(C)[C@H](NC(=O)CCCCCN1C(=O)CC(SC[C@H](N)C(=O)N[C@@H](Cc2ccc(O)cc2)C(=O)NCC(=O)N[C@@H](CCCNC(=N)N)C(=O)N[C@@H](CCCCN)C(=O)N[C@@H](CCCCN)C(=O)N[C@@H](CCCNC(=N)N)C(=O)N[C@@H](CCCNC(=N)N)C(=O)N[C@@H](CCC(N)=O)C(=O)N[C@@H](CCCNC(=N)N)C(=O)N[C@@H](CCCNC(=N)N)C(=O)N[C@@H](CCCNC(=N)N)C(=O)O)C1=O)C(=O)N[C@@H](CCCNC(N)=O)C(=O)Nc1ccc(COC(=O)NCC(=O)N[C@@H](Cc2ccccc2)C(=O)N[C@@H](C)C(=O)N[C@@H](Cc2c[nH]c3ccccc23)C(=O)N[C@@H](CC(N)=O)C(=O)N[C@H](C(=O)N[C@H]2CSSC[C@@H](C(=O)N[C@@H](Cc3cnc[nH]3)C(=O)N[C@@H](CCCNC(=N)N)C(=O)N[C@@H](CCCNC(=N)N)C(=O)N[C@@H](C)C(=O)N[C@@H](CC(N)=O)C(N)=O)NC(=O)[C@H](C(C)C)NC(=O)[C@H](CCCNC(=N)N)NC(=O)[C@H](C(C)C)NC(=O)CNC(=O)[C@H](CC(N)=O)NC(=O)[C@H](CCCNC(=N)N)NC(=O)[C@H](Cc3ccc(O)cc3)NC(=O)[C@H](C(C)C)NC2=O)C(C)C)cc1` (some centres undefined), the minimal inhibitory concentration (MIC) with Salmonella typhimurium [1] is 13.6 µM (≈ 64.4 µg/mL); with Salmonella typhimurium [8] it was 1.7 µM (≈ 8.05 µg/mL); in the data set with Salmonella typhimurium [9] it was 3.4 µM (≈ 16.1 µg/mL). In the data set on Salmonella typhimurium [10], the Time entry is reported as “<=2 hr”. In data set [11], the viability at 8 h, 100 µM is 64.3%. The hemolysis at 1 h, 100 µM in [12] worked out at 4.6%. In addition, in the data set with Salmonella typhimurium [13], the outcome was Active. In addition, the Activity with Salmonella typhimurium [14] was 2.54 log10CFU; in the data set with Salmonella typhimurium [15] it was 3.29 log10CFU; in the data set on Salmonella typhimurium [16], 98.9%; in the data set on Salmonella typhimurium [17], 98.6%; in the data set on Salmonella typhimurium [18] it was 3.46 log10CFU; in the data set with Salmonella typhimurium [19], 2.04 log10CFU. In addition, the Activity is 241% with Salmonella typhimurium [20], 241% with Salmonella typhimurium [21], 83.3% in the data set with Salmonella typhimurium [22] and 100% in the data set on Salmonella typhimurium [23].
